Drawing on ChEMBL document CHEMBL4431309, “17β-Hydroxy-18-acetoxywithanolides from Aeroponically Grown Physalis crassifolia and Their Potent and Selective Cytotoxicity for Prostate Cancer Cells” (J Nat Prod, 2016), this text covers IC50 and Activity for 15 compounds.

Molecules are shown by their SMILES. Activity calls are given as the source filed them. The calls are words filed in the database; no cut-off is given here. Where only a bound is given, the exact number is not on record here.

In series [1] the test system is HFF. Briefly: Cytotoxicity against human HFF cells after 72 hrs by resazurin-based colorimetric assay. The format is cell-based. Put shortly:
(§1)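 Doxorubicin (positive) and DMSO (negative) were run as controls. Compounds were tested up to a highest concentration of 5.0 μM.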
In general terms: Resazurin is reduced to fluorescent resorufin, in cell work by metabolically active cells.

Series [2] concerns NCI-H460. The series is described as follows: Cytotoxicity against human NCI-H460 cells after 72 hrs by resazurin-based colorimetric assay. The format is functional, cell-based. To be noted: NCI-H460, 72 h. Put shortly: (§2)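 Human non-small-cell lung cancer line (NCI-H460). Doxorubicin was included as positive control and DMSO as negative control. The maximum concentration tested was 5.0 μM.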

For series [3], the system named is MCF7. Briefly: Cytotoxicity against human MCF7 cells after 72 hrs by resazurin-based colorimetric assay. It is filed as functional, cell-based. The conditions noted are these: MCF7, 72 h. Put shortly:
(§3)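 Human breast cancer line (MCF-7). Doxorubicin was the positive control and DMSO the negative control. Testing went up to 5.0 μM.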

Series [4] relates to SF-268. The series is described as follows: Cytotoxicity against human SF268 cells after 72 hrs by resazurin-based colorimetric assay. The conditions noted are these: SF-268, 72 h. It is filed as functional, cell-based. Put shortly:
as §1

The subject of series [5] is LNCaP. The series is described as follows: Cytotoxicity against human LNCAP cells after 72 hrs by resazurin-based colorimetric assay. The format is functional, cell-based. Put shortly: (§4)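 Androgen-sensitive human prostate adenocarcinoma line (LNCaP). Doxorubicin served as positive control and DMSO as negative control. Compounds were tested at concentrations up to 5.0 μM.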

For series [6], the system named is PC-3M. Briefly: Cytotoxicity against human PC3M cells after 72 hrs by resazurin-based colorimetric assay. It is filed as functional, cell-based. The method in brief:
(§5)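 Metastatic human prostate adenocarcinoma line (PC-3M). Controls were doxorubicin (positive) and DMSO (negative). The highest concentration tested was 5.0 μM.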

Series [7] deals with SF-268. Briefly: Cytotoxicity against human SF268 cells up to 5 uM after 72 hrs by resazurin-based colorimetric assay. The format is functional, cell-based. The method in brief: as §1
In series [8] the test system is NCI-H460. The series is described as follows: Cytotoxicity against human NCI-H460 cells up to 5 uM after 72 hrs by resazurin-based colorimetric assay. The format is functional, cell-based. The method in brief:
as §2

Series [9] deals with LNCaP. Briefly: Cytotoxicity against human LNCAP cells up to 5 uM after 72 hrs by resazurin-based colorimetric assay. The format is functional, cell-based. The method in brief:
as §4

Series [10] concerns PC-3M. The series is described as follows: Cytotoxicity against human PC3M cells up to 5 uM after 72 hrs by resazurin-based colorimetric assay. It is filed as functional, cell-based. Put shortly: as §5
Series [11] relates to HFF. The series is described as follows: Cytotoxicity against human HFF cells up to 5 uM after 72 hrs by resazurin-based colorimetric assay. The format is cell-based. The method in brief: as §1
The subject of series [12] is MCF7. The series is described as follows: Cytotoxicity against human MCF7 cells up to 5 uM after 72 hrs by resazurin-based colorimetric assay. It is filed as functional, cell-based. The method in brief: as §3

The IC50 is the concentration that inhibits the measured activity by half. The low end stands for inhibition by little substance, the high end for a need for much substance. For the compound `CC(=O)OC[C@]12CC[C@H]3[C@@H](CC=C4C[C@@H](OS(=O)(=O)O)CC(=O)[C@@]43C)[C@]1(O)CC[C@@]2(O)[C@@](C)(O)[C@H]1CC(C)=C(C)C(=O)O1`, the half-maximal inhibitory concentration (IC50) in the series on HFF [1] is greater than 5 µM; in the series with NCI-H460 [2], 3.8 µM; with MCF7 [3], 2.2 µM; with SF-268 [4], greater than 5 µM; in the series on LNCaP [5] it was 0.21 µM; in the series with PC-3M [6], 0.56 µM.

For `CC(=O)OC[C@]12CC[C@H]3[C@@H](CC=C4CC=CC(=O)[C@@]43C)[C@]1(O)CC[C@@]2(O)[C@@](C)(O)[C@H]1CC(C)=C(CO)C(=O)O1`, the IC50 in the series with NCI-H460 [2] is greater than 5 µM; with MCF7 [3], greater than 5 µM; with SF-268 [4], greater than 5 µM; in the series on LNCaP [5], 3.7 µM; in the series on PC-3M [6] it was greater than 5 µM.

On to `CC(=O)OC[C@]12CC[C@H]3[C@@H](CC=C4CC=CC(=O)[C@@]43C)[C@]1(O)[C@@H](O)C[C@@]2(O)[C@@](C)(O)[C@H]1CC(C)=C(C)C(=O)O1`, for which the IC50 with NCI-H460 [2] is greater than 2.5 µM; in the series on MCF7 [3] it was greater than 2.5 µM; in the series on SF-268 [4], greater than 2.5 µM; in the series on LNCaP [5] it was 0.19 µM; with PC-3M [6], 0.6 µM.

`CC(=O)OC[C@]12CC[C@H]3[C@@H](CC=C4CC=CC(=O)[C@@]43C)[C@]1(O)CC[C@@H]2[C@@](C)(O)[C@@H]1OC(=O)C(C)=C(C)[C@@H]1O`: the result in the series on SF-268 [7], in the series with NCI-H460 [8], with LNCaP [9], in the series on PC-3M [10] and in the series on MCF7 [12] was inactive. In addition, the Activity result with HFF [11] is on record as “Non-Toxic”.

Consider `CC(=O)OC[C@]12CC[C@H]3[C@@H](CC=C4CC=CC(=O)[C@@]43C)[C@]1(O)[C@@H](OC(C)=O)C[C@@]2(O)[C@@](C)(O)[C@H]1CC(C)=C(CO[C@@H]2O[C@H](CO)[C@@H](O)[C@H](O)[C@H]2O)C(=O)O1`, for which the result in the series with SF-268 [7], with NCI-H460 [8], in the series with LNCaP [9], in the series on PC-3M [10] and in the series with MCF7 [12] was inactive. The Activity entry in the series on HFF [11] is reported as “Non-Toxic”.

Turning to `CC(=O)OC[C@]12CC[C@H]3[C@@H](CC=C4CC=CC(=O)[C@@]43C)[C@]1(O)[C@@H](OC(C)=O)C[C@@]2(O)[C@@](C)(O)[C@H]1CC(C)=C(CO)C(=O)O1`, the result in the series on SF-268 [7], in the series on NCI-H460 [8], in the series with LNCaP [9], in the series with PC-3M [10] and with MCF7 [12] was inactive. Further, in the series on HFF [11], the Activity entry was “Non-Toxic”.

In the case of `CC1=C(C)C(=O)O[C@@H]([C@](C)(O)[C@H]2CC[C@@]3(O)[C@@H]4[C@@H]5O[C@@H]5[C@@]5(O)CC=CC(=O)[C@]5(C)[C@H]4CC[C@]23C)C1`, the result in the series on SF-268 [7], in the series on NCI-H460 [8], with LNCaP [9], with PC-3M [10] and in the series with MCF7 [12] was inactive. For the same compound, the Activity result in the series on HFF [11] is given as “Non-Toxic”.

As to `C/C(=C1/C(=O)C[C@H]2[C@@H]3[C@@H]4O[C@@H]4[C@@]4(O)CC=CC(=O)[C@]4(C)[C@H]3CC[C@]12C)[C@H]1C[C@]2(C)O[C@]2(C)[C@H](O)O1`, the outcome with SF-268 [7], with NCI-H460 [8], in the series with LNCaP [9], in the series with PC-3M [10] and in the series on MCF7 [12] was inactive. Moreover, in the series with HFF [11], the Activity result is recorded as “Non-Toxic”.

`COc1cccc2c1C(=O)c1c(O)c3c(c(O)c1C2=O)C[C@@](O)(C(=O)CO)C[C@@H]3O[C@H]1C[C@H](N)[C@H](O)[C@H](C)O1` [DOXORUBICIN]: the values for the IC50 with MCF7 [3] and in the series with PC-3M [6] were 0.32 µM and 0.25 µM, respectively.

`CC(=O)OC[C@]12CC[C@H]3[C@@H](CC=C4C=CCC(=O)[C@@]43C)[C@]1(O)[C@@H](OC(C)=O)C[C@@]2(O)[C@@](C)(O)[C@H]1CC(CO)=C(C)C(=O)O1`: the result in the series with SF-268 [7], with NCI-H460 [8], in the series with LNCaP [9], in the series on PC-3M [10] and in the series with MCF7 [12] was inactive. Also, the Activity result in the series with HFF [11] is listed as “Non-Toxic”.

Turning to `CC(=O)OC[C@]12CC[C@H]3[C@@H](C[C@H]4O[C@]45CC=CC(=O)[C@]35C)[C@]1(O)[C@@H](OC(C)=O)C[C@@]2(O)[C@@](C)(O)[C@H]1CC(C)=C(C)C(=O)O1`, the concentration for half-maximal inhibition (IC50) is greater than 2.5 µM in the series on NCI-H460 [2]; greater than 2.5 µM in the series with MCF7 [3]; greater than 2.5 µM in the series on SF-268 [4]; 1.2 µM with LNCaP [5]; 1.8 µM with PC-3M [6].

As to `CC(=O)OC[C@]12CC[C@H]3[C@@H](CC=C4CC=CC(=O)[C@@]43C)[C@]1(O)[C@@H](OC(C)=O)C[C@@]2(O)[C@@](C)(O)[C@H]1CC(CO[C@@H]2O[C@H](CO)[C@@H](O)[C@H](O)[C@H]2O)=C(C)C(=O)O1`, the outcome in the series on SF-268 [7], in the series on NCI-H460 [8], in the series with LNCaP [9], with PC-3M [10] and in the series on MCF7 [12] was inactive. For the same compound, the Activity result with HFF [11] is recorded as “Non-Toxic”.

`CC(=O)OC[C@]12CC[C@H]3[C@@H](CC=C4C[C@@H](OS(=O)(=O)O)CC(=O)[C@@]43C)[C@]1(O)[C@@H](OC(C)=O)C[C@@]2(O)[C@@](C)(O)[C@H]1CC(C)=C(C)C(=O)O1`: the IC50 in the series with NCI-H460 [2] was 2.5 µM; in the series on MCF7 [3], greater than 5 µM; with SF-268 [4], 2.8 µM; in the series on LNCaP [5], 0.12 µM; in the series with PC-3M [6], 0.43 µM.

Take `CC(=O)OC[C@]12CC[C@H]3[C@@H](CC=C4CC=CC(=O)[C@@]43C)[C@]1(O)CC[C@@H]2[C@@](C)(O)[C@H]1CC(C)=C(C)C(=O)O1`: the result with SF-268 [7], in the series with NCI-H460 [8], in the series with LNCaP [9], with PC-3M [10] and with MCF7 [12] was inactive. Further, the Activity entry with HFF [11] is “Non-Toxic”.

As to `CC1=C(CO)C(=O)O[C@@H]([C@@H](C)[C@H]2CC[C@H]3[C@@H]4C[C@H]5O[C@]56[C@@H](O)C=CC(=O)[C@]6(C)[C@H]4CC[C@]23C)C1` [WITHAFERIN A], the IC50 with HFF [1] is greater than 6.8 µM; in the series on NCI-H460 [2] it was less than 0.4 µM; in the series on SF-268 [4], less than 0.4 µM; in the series on PC-3M [6] it was 0.41 µM.
